# Bioassay records (PubChem BioAssay)
# An excerpt weighted towards active compounds, which were near 3.6% of everything screened.
# Phagocyt inh: inhibitors of macrophage phagocytosis; inhibition, % at 5 µM; 110,000 compounds, 0.07% hits; AID 1029; J774A.1 macrophage IgG-bead phagocytosis, imaging;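 active means inhibition above the mean of the plate negative controls plus 5 SD, cut at about 13% in these data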;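 further: phagocytic index as fraction of beads internalized from green versus red external bead signal; plate controls were DMSO negative control for no effect and cytochalasin-D positive control for full effect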
# Measles CPE: protection of cells from measles virus; Measles virus-infected cells, CPE protection, absorbance; protection (pct of control), % at 4 µM; 140,000 compounds, 1.5% hits; AID 841; in the data active means protection mostly above about 24%, no sharp cut-off; inactive means mostly below about 26%
# RAM inhibit: inhibitors of the yeast RAM network | inhibition, % at 50 µM | S. cerevisiae dse1pr::URA3 reporter, 5-FOA growth OD615, 2 d; analog-sensitive cbk1-as2 kinase mutant strain | 190,000 compounds, 1.8% hits;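 active means inhibition above a set limit, 3 SD over mean compound inhibition, cut at about 8.4% in these data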;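 further: 0% = DMSO-only wells with no growth and 100% = 10 µM 1-NA-PP1 full growth; inhibition rescues growth on 5-FOA so higher OD means more RAM inhibition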
# BB579 growth dn: reduces growth of yeast BB579 in restrictive medium; S. cerevisiae BB579 growth, OD615, 48 h; inhibition, % at 10 µM; 140,000 compounds, 0.51% hits;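 active means inhibition above a set limit, 3 SD over the mean compound inhibition, cut at about 44% in these data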
#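 Material: Saccharomyces cerevisiae DeaD strain BB579, replicative lifespan model yeast; buffer or medium: CSMM-D restrictive synthetic medium containing dextrose (glucose); compound: 10 µM single dose, DMSO 0.25%; timing: 48 h compound exposure at 30 °C after 4 h preincubation; signal: turbidity as optical density at 615 nm; benchmarks: positive control amphotericin B 10 µg/mL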
# Yeast life ext: extends the lifespan of yeast | S. cerevisiae growth with nicotinamide, OD615; deaD strain in restrictive glucose medium | inhibition of the nicotinamide effect, % at 10 µM | 130,000 compounds, 0.68% hits;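 active means inhibition above a set limit, placed 3 SD over the median of all compounds, cut at about 26% in these data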;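 further: 0% = nicotinamide-treated wells and 100% = cells grown without nicotinamide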
#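 Assay system: engineered S. cerevisiae DeaD replicative-lifespan strain, galactose-grown log-phase cells; Buffer or medium: CSMM-D glucose medium, restrictive; Probe or stimulus: nicotinamide 1.5 mM; Compound: single dose 10 µM compound, 0.25% DMSO; Schedule: 4 h preincubation then 48 h treatment at 30 °C; Technique: OD615 measurement.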
# * marks the source's active call; other numbers are inactive results; x = no result shown.
SMILES,Phagocyt inh,Measles CPE,RAM inhibit,BB579 growth dn,Yeast life ext
CCOc1nc(-c2ccncc2)nc2ccccc12,x,9,2,-25,-15
COCCn1c(=S)[nH]c2cc(C(=O)N3CCc4ccccc43)ccc2c1=O,0,59*,4,-9,-11
COc1ccc(Cn2c(-c3ccccc3)nc3c(c(=O)c4ccccc4n3C)c2=O)cc1,-6,8,2,-5,4
O=c1cc(CSc2nnc(-c3cccs3)n2Cc2ccccc2)nc2sc3ccccc3n12,-1,12,8.6*,-49,-4
O=C(C1=C[C@@H](c2ccc3c(c2)OCO3)C[C@@H](OCc2ccc(CO)cc2)O1)N1CCOCC1,x,x,11*,x,x
CCOC(=O)c1cccc(N/C=C/C(=O)c2ccc(OC)c(OC)c2)c1,x,9,1,42,-21
Cc1ccc2[nH]c(=O)c(CN(Cc3cccs3)Cc3nnnn3Cc3ccccc3)cc2c1,x,12,1,-38,-3
Cc1cccc(C(=O)Nc2cc(OCc3cccc(F)c3)c(Cl)cc2Cl)c1,0,3,9.4*,-60,-15
COc1ccccc1OCCC(=O)OCC(=O)NCc1ccc(Cl)cc1,x,x,2,x,x
CC1CCCC(C)N1C(=C(Cl)Cl)C(=C1SCCS1)[N+](=O)[O-] (stereo not given),x,x,8.8*,x,x
COc1cc(NC(=O)Cc2cccs2)cc(OC)c1,-1,34*,2,-22,-9
COc1ccc2c(c1)C(C)CC(C)(C)N2C(=O)NC1CCCCC1 (stereo not given),0,3,2,-40,27*
CCCN1CCN(C(=O)Cn2cnc3ccc(S(=O)(=O)N4CCC(C)CC4)cc3c2=O)CC1,x,x,2,x,x
CN(C)S(=O)(=O)c1cc(NC(=O)COC(=O)Cc2cccc3ccccc23)ccc1Cl,-2,5,8.7*,-20,-1
CCc1cccc2c(C(=O)COC(=O)c3ccc(O)cc3)c[nH]c12,-5,13,4,-14,-1
COC(=O)CCCCCNc1ccc(C(=O)OC)cc1N,2,30*,0,-23,-14
CC1CN(c2ncnc3c2c(-c2ccccc2)cn3-c2ccc(F)cc2)CC(C)O1 (stereo not given),x,x,8.7*,x,x
Cc1csc(-c2cnn(-c3ccccc3)c2NC(=O)c2cccc(C(F)(F)F)c2)n1,-1,22*,0,-18,-21
Cc1cc(/C=C2/NC(=O)N(c3ccccc3)C2=O)c(C)n1C(C)C,-3,55*,5,-19,0
Clc1ccc(-c2nnc(COc3ncnc4ccccc34)o2)cc1,x,x,-1,x,x
O=C(c1ccc(Cn2c(=S)[nH]c3ccc(N4CCOCC4)cc3c2=O)cc1)N1CCN(c2ccc(F)cc2)CC1,x,x,4,x,x
CCCCOC(=O)Nc1nnc(COc2ccccc2)s1,2,5,1,-6,-13
CCOC(=O)c1ccccc1NS(=O)(=O)c1ccccc1F,1,33*,2,-32,-5
O=C(c1cccc(S(=O)(=O)N2CCc3ccccc3C2)c1)N1CCN(c2ccc(O)cc2)CC1,-4,13,1,-43,0
Nc1nonc1C(=O)N/N=C/c1cc(Br)ccc1O,x,x,1,x,x
SMILES,Phagocyt inh,Measles CPE,RAM inhibit,BB579 growth dn,Yeast life ext
CSCc1ccc(C(=O)Nc2cccc(C)c2C)cc1,-4,8,1,-26,-5
CC(=O)Nc1ccc(C(=O)CSc2nnc(-c3ccc(O)cc3)n2CC2CCCO2)cc1 (stereo not given),-1,3,1,-23,64*
CCN(CC)S(=O)(=O)c1cccc(C(=O)N2CC(O)CC2C(=O)O)c1 (stereo not given),6,28*,0,-33,-12
COc1ccc(CCNc2nc(-c3ccco3)cc(C(F)(F)F)n2)cc1OC,x,14,10*,14,-8
CC(C)COc1ccc(S(=O)(=O)NNC(=O)c2cc3ccccc3o2)cc1,-4,11,1,-20,11
CCOc1ccc(/C=C/C(=O)c2ccc(-c3ccccc3)cc2)cc1,-2,11,8.9*,-44,3
O=C(/C=C/c1ccc2c(c1)OCO2)NCCSCc1ccc(Cl)cc1,x,13,0,-15,-5
CC(C)C(=O)OC1CCS(=O)(=O)c2sccc21 (stereo not given),x,x,2,x,x
N#Cc1cn(OCc2ccccc2)c(=O)[nH]c1=O,-1,31*,1,-56,7
CCN(CC)S(=O)(=O)c1ccc(OC)c(NC(=O)CSc2cc(Cl)ccc2Cl)c1,-4,5,9.2*,-35,4
